Measurements from ChEMBL document CHEMBL4396890, “Synthesis, Biological Evaluation, Structure-Activity Relationship, and Mechanism of Action Studies of Quinoline-Metronidazole Derivatives Against Experimental Visceral Leishmaniasis” (J Med Chem, 2019).
The source made the active and inactive calls. No cut-off for these calls is given here.

How the values were obtained:
[1] = tested on: Leishmania donovani; test: Antileishmanial activity against Leishmania donovani MHOM/IN/80/Dd8 promastigotes harboring luciferase reporter gene at 50 uM after 48 hrs by Steady-Glo luminescence assay relative to control; format: functional; settings: for inhibition at 50 µM: MHOM/IN/80/Dd8, 48 h
Outline: (§1)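 Luciferase-expressing L. donovani Dd8 promastigotes were grown at 24 °C in M199 with 10% heat-inactivated FBS and G418 20 μg/mL. They were treated at varied concentrations for 24 and 48 h, and inhibition was read as relative luminescence units versus untreated control. IC50 was from dose–response; screening values are mean ± SD of at least three experiments in duplicate.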

[2] = tested on: Leishmania donovani; test: Antileishmanial activity against Leishmania donovani MHOM/IN/80/Dd8 promastigotes harboring luciferase reporter gene at 25 uM after 48 hrs by Steady-Glo luminescence assay relative to control; format: functional; settings: for inhibition at 25 µM: MHOM/IN/80/Dd8, 48 h; outline: as §1
[3] = tested on: Leishmania donovani; test: Antileishmanial activity against Leishmania donovani MHOM/IN/80/Dd8 amastigotes harboring luciferase reporter gene infected in mouse J774 cells at 50 uM after 48 hrs by Steady-Glo luminescence assay relative to control; format: functional; settings: for inhibition at 50 µM: MHOM/IN/80/Dd8, J774, 48 h
Outline: (§2)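 Infection of J774 macrophages with L. donovani Dd8 promastigotes at a 1:8 cell:parasite ratio. Compounds were diluted 2-fold in RPMI over 3.125–100 μM final and applied for 48 h. Amastigote inhibition was read by luciferase (RLU) or by Giemsa count of amastigotes per 100 macrophages. IC50 was from dose–response; n = 3 independent experiments done in replicate.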

[4] = tested on: Leishmania donovani; test: Antileishmanial activity against Leishmania donovani MHOM/IN/80/Dd8 amastigotes harboring luciferase reporter gene infected in mouse J774 cells at 25 uM after 48 hrs by Steady-Glo luminescence assay relative to control; format: functional; settings: for inhibition at 25 µM: MHOM/IN/80/Dd8, J774, 48 h; outline: as §2
[5] = tested on: Leishmania donovani; test: Antileishmanial activity against Leishmania donovani MHOM/IN/80/Dd8 promastigotes infected in BALB/c mouse assessed as reduction in parasite load in spleen at 50 mg/kg, ip administered once daily for 5 days measured 7 days post dose by giemsa staining-based assay relative to control; format: functional; design: scale not given: the % may be the effect or the level left
Outline: (§3)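 Hamster-passaged strain was transformed to promastigotes. Stationary-phase cells (2 × 10^7 in 0.2 mL PBS) were injected into the tail vein of BALB/c mice. From day 15 post-infection, mice received compound ip in 8% DMSO in PBS for 5 consecutive days, 5 mice per group. Mice were killed day 7 post-treatment. Liver and spleen burden was read from Giemsa-stained stamp smears as LDU.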

[6] = tested on: Leishmania donovani; test: Antileishmanial activity against Leishmania donovani MHOM/IN/80/Dd8 promastigotes infected in BALB/c mouse assessed as reduction in parasite load in liver at 50 mg/kg, ip administered once daily for 5 days measured 7 days post dose by giemsa staining-based assay relative to control; format: functional; design: scale not given: the % may be the effect or the level left; outline: as §3
[7] = Toxicity in BALB/c mouse infected with Leishmania donovani MHOM/IN/80/Dd8 promastigotes assessed as death at 12.5 to 200 mg/kg, ip administered once daily for 5 days measured up to 7 days post dose; format: organism-based; settings: in vivo
Outline: (§4)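 BALB/c mice (20 ± 2 g) were infected by tail-vein injection of 2 × 10^7 stationary-phase promastigotes. At day 15 they received ip doses in 8% DMSO/PBS for 5 consecutive days and were killed at day 7 post-treatment. Survival, general health and body weight were monitored; 5 mice per group.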

[8] = Toxicity in BALB/c mouse infected with Leishmania donovani MHOM/IN/80/Dd8 promastigotes assessed as effect on health at 12.5 to 200 mg/kg, ip administered once daily for 5 days measured up to 7 days post dose; format: organism-based; settings: in vivo; outline: as §4
[9] = Toxicity in BALB/c mouse infected with Leishmania donovani MHOM/IN/80/Dd8 promastigotes assessed as reduction in body weight at 12.5 to 200 mg/kg, ip administered once daily for 5 days measured up to 7 days post dose; format: organism-based; settings: in vivo; outline: as §4
[10] = Toxicity in BALB/c mouse infected with Leishmania donovani MHOM/IN/80/Dd8 promastigotes assessed as death at 25 mg/kg, po administered once daily for 5 days measured up to 7 days post dose; format: organism-based; settings: in vivo
Outline: (§5)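 BALB/c mice (20 ± 2 g) were infected by tail-vein injection of 2 × 10^7 stationary-phase promastigotes. From day 15 they were given miltefosine 25 mg/kg orally, suspended in triple-distilled water, daily for 5 days, and killed at day 7 post-treatment. Survival, health and body weight were monitored; 5 mice per group.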

[11] = Toxicity in BALB/c mouse infected with Leishmania donovani MHOM/IN/80/Dd8 promastigotes assessed as effect on health at 25 mg/kg, po administered once daily for 5 days measured up to 7 days post dose; format: organism-based; settings: in vivo; outline: as §5
[12] = Toxicity in BALB/c mouse infected with Leishmania donovani MHOM/IN/80/Dd8 promastigotes assessed as reduction in body weight at 25 mg/kg, po administered once daily for 5 days measured up to 7 days post dose; format: organism-based; settings: in vivo; outline: as §5
[13] = Toxicity in BALB/c mouse infected with Leishmania donovani MHOM/IN/80/Dd8 promastigotes assessed as death at 50 mg/kg, ip administered once daily for 5 days measured up to 7 days post dose; format: organism-based; settings: in vivo; outline: as §4
[14] = Toxicity in BALB/c mouse infected with Leishmania donovani MHOM/IN/80/Dd8 promastigotes assessed as effect on health at 50 mg/kg, ip administered once daily for 5 days measured up to 7 days post dose; format: organism-based; settings: in vivo; outline: as §4
[15] = Toxicity in BALB/c mouse infected with Leishmania donovani MHOM/IN/80/Dd8 promastigotes assessed as reduction in body weight at 50 mg/kg, ip administered once daily for 5 days measured up to 7 days post dose; format: organism-based; settings: in vivo; outline: as §4
[16] = tested on: Leishmania donovani; test: Antileishmanial activity against Leishmania donovani MHOM/IN/80/Dd8 amastigotes harboring luciferase reporter gene infected in mouse J774 cells after 48 hrs by Steady-Glo luminescence assay; format: functional, organism-based; settings: MHOM/IN/80/Dd8, J774, 48 h; outline: as §2
[17] = tested on: Leishmania donovani; test: Antileishmanial activity against Leishmania donovani MHOM/IN/80/Dd8 amastigotes harboring luciferase reporter gene infected in mouse J774 cells after 48 hrs by Giemsa staining-based microscopic assay; format: functional, organism-based; settings: MHOM/IN/80/Dd8, J774, 48 h; outline: as §2
[18] = Selectivity index, ratio of CC50 for […] Vero cells to IC50 for antileishmanial activity against Leishmania donovani MHOM/IN/80/Dd8 harboring luciferase reporter gene; format: toxicity
Outline: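 J774 macrophages and Vero cells were exposed to 12.5–400 μM for 48 h, with viability by MTT. CC50 was derived, and SI was calculated as CC50 divided by anti-amastigote IC50 in each cell type.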

[19] = tested on: Leishmania donovani; test: Antileishmanial activity against Leishmania donovani MHOM/IN/80/Dd8 promastigotes infected in BALB/c mouse assessed as reduction in parasite load in spleen at 25 mg/kg, po administered once daily for 5 days measured 7 days post dose by giemsa staining-based assay relative to control; format: functional; design: scale not given: the % may be the effect or the level left
Outline: (§6)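 Reference-drug arm of the same infection model (BALB/c mice, 15-day infection, 2 × 10^7 promastigotes iv). Drug was suspended in triple distilled water and given orally at 25 mg/kg/day for 5 days, 5 mice per group. Hepatic and splenic burden was taken at day 7 post-treatment by Giemsa stamp smears, as LDU.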

[20] = tested on: Leishmania donovani; test: Antileishmanial activity against Leishmania donovani MHOM/IN/80/Dd8 promastigotes infected in BALB/c mouse assessed as reduction in parasite load in liver at 25 mg/kg, po administered once daily for 5 days measured 7 days post dose by giemsa staining-based assay relative to control; format: functional; design: scale not given: the % may be the effect or the level left; outline: as §6
[21] = Selectivity index, ratio of CC50 for mouse J774 cells to IC50 for antileishmanial activity against Leishmania donovani MHOM/IN/80/Dd8 harboring luciferase reporter gene
[22] = tested on: Leishmania donovani; test: Induction of mitochondrial potential loss in Leishmania donovani MHOM/IN/80/Dd8 promastigotes assessed as shift in red to green fluorescence at 50 uM by JC1 dye-based flow cytometry (reference value: 7.37%); format: functional

Cc1ncc([N+](=O)[O-])n1CCOc1cccc(-c2cc(-c3ccccc3)c3cc(Br)ccc3n2)c1
inhibition at 50 µM [1]: 60.8%
inhibition at 25 µM [2]: 30.2%
inhibition at 50 µM [3]: 65.3%
inhibition at 25 µM [4]: 29.5%

Cc1ncc([N+](=O)[O-])n1CCOc1cccc(-c2cc(-c3ccccc3)c3ccccc3n2)c1
inhibition at 50 µM [1]: 63%
inhibition at 25 µM [2]: 43%
inhibition at 50 µM [3]: 66.4%
inhibition at 25 µM [4]: 31.2%

Cc1ncc([N+](=O)[O-])n1CCOc1cccc(-c2cc(-c3ccccc3Cl)c3cc(Cl)ccc3n2)c1
inhibition at 50 µM [1]: 26%
inhibition at 25 µM [2]: 12.3%
inhibition [3]: inactive
inhibition [4]: inactive

Cc1ncc([N+](=O)[O-])n1CCOc1ccc(-c2cc(-c3ccccc3)c3ccc(Br)cc3n2)cc1
inhibition at 50 µM [1]: 63.9%
inhibition at 25 µM [2]: 41.3%
inhibition at 50 µM [3]: 60.3%
inhibition at 25 µM [4]: 33.8%

Cc1ncc([N+](=O)[O-])n1CCOc1ccc(-c2cc(-c3ccccc3F)c3cc(Cl)ccc3n2)cc1
inhibition at 50 µM [1]: 59.1%
inhibition at 25 µM [2]: 34.4%
inhibition at 50 µM [3]: 63.6%
inhibition at 25 µM [4]: 23.4%

Cc1ncc([N+](=O)[O-])n1CCO [METRONIDAZOLE]
inhibition at 50 µM [1]: 62.2%
inhibition at 25 µM [2]: 41.3%
inhibition at 50 µM [3]: 68.1%
inhibition at 25 µM [4]: 31.2%
Activity [5]: 36.6%
Activity [6]: 40.8%
Activity [7]: Non-Toxic
Activity [8]: Non-Toxic
Activity [9]: Non-Toxic
Activity [10]: Non-Toxic
Activity [11]: Non-Toxic
Activity [12]: Non-Toxic
Activity [13]: Non-Toxic
Activity [14]: Non-Toxic
Activity [15]: Non-Toxic

c1ccc2ncccc2c1 [QUINOLINE]
inhibition at 50 µM [1]: 80.2%
inhibition at 25 µM [2]: 42.4%
inhibition at 50 µM [3]: 83.6%
inhibition at 25 µM [4]: 64.5%
Activity [5]: 55.2%
Activity [6]: 58.2%
Activity [7]: Non-Toxic
Activity [8]: Non-Toxic
Activity [9]: Non-Toxic
Activity [10]: Non-Toxic
Activity [11]: Non-Toxic
Activity [12]: Non-Toxic
Activity [13]: Non-Toxic
Activity [14]: Non-Toxic
Activity [15]: Non-Toxic

Cc1ncc([N+](=O)[O-])n1CCOc1cccc(-c2cc(-c3ccccc3)c3cc([N+](=O)[O-])ccc3n2)c1
inhibition [1]: inactive
inhibition [2]: inactive
inhibition at 50 µM [3]: 10.4%
inhibition [4]: inactive

Cc1ncc([N+](=O)[O-])n1CCOc1ccc(-c2cc(-c3ccccc3)c3cc(Cl)ccc3n2)cc1
inhibition at 50 µM [1]: 65.8%
inhibition at 25 µM [2]: 45.3%
inhibition at 50 µM [3]: 64.4%
inhibition at 25 µM [4]: 34.2%

Cc1ncc([N+](=O)[O-])n1CCOc1ccc(-c2cc(-c3ccccc3Cl)c3cc(Cl)ccc3n2)cc1
inhibition at 50 µM [1]: 61.7%
inhibition at 25 µM [2]: 38.2%
inhibition at 50 µM [3]: 27.2%
inhibition at 25 µM [4]: 12.1%

Cc1ncc([N+](=O)[O-])n1CCOc1ccc(-c2cc(-c3ccccc3)c3ccccc3n2)cc1
inhibition at 50 µM [1]: 93.2%
inhibition at 25 µM [2]: 78.2%
inhibition at 50 µM [3]: 67.7%
inhibition at 25 µM [4]: 45.3%

CCCCCCCCCCCCCCCCOP(=O)([O-])OCC[N+](C)(C)C [MILTEFOSINE]
inhibition at 50 µM [1]: 99.5%
inhibition at 25 µM [2]: 97.2%
inhibition at 50 µM [3]: 99.2%
inhibition at 25 µM [4]: 98.3%
IC50 [16]: 9.59 µM
IC50 [17]: 9.59 µM
selectivity ratio [18]: 5.3
Activity [19]: >98%
Activity [20]: >98%
Activity [10]: Non-Toxic
Activity [11]: Non-Toxic
Activity [12]: Non-Toxic
selectivity ratio [21]: 5.8

N#CC(C#N)=NNc1cccc(Cl)c1 [CARBONYL CYANIDE M-CHLOROPHENYLHYDRAZONE]
Activity [22]: 95.49%

Cc1ncc([N+](=O)[O-])n1CCOc1cccc(-c2cc(-c3ccccc3)c3cc(Cl)ccc3n2)c1
inhibition at 50 µM [1]: 58.2%
inhibition at 25 µM [2]: 41.2%
inhibition at 50 µM [3]: 59.2%
inhibition at 25 µM [4]: 38.2%

Cc1ncc([N+](=O)[O-])n1CCOc1cccc(-c2cc(-c3ccccc3F)c3cc(Cl)ccc3n2)c1
inhibition [1]: inactive
inhibition [2]: inactive
inhibition at 50 µM [3]: 12.1%
inhibition [4]: inactive
